Data: article PMC5095872 (Chemmedchem, 2016)

Key:
[1] = Liver microsome stability, mouse; type: in vitro ADME; conditions: mouse liver microsomes; well-stirred model
[2] = Hepatocyte stability, rat; type: in vitro ADME; conditions: rat hepatocytes; well-stirred model
[3] = Liver microsome stability, human; type: in vitro ADME; conditions: human liver microsomes; well-stirred model
[4] = Liver microsome stability, dog; type: in vitro ADME; conditions: dog liver microsomes; well-stirred model
[5] = Liver microsome stability, monkey; type: in vitro ADME; conditions: monkey liver microsomes; well-stirred model
[6] = Liver microsome stability, rat; type: in vitro ADME; conditions: rat liver microsomes; well-stirred model
[7] = Hepatocyte stability, human; type: in vitro ADME; conditions: human hepatocytes; well-stirred model
Outline: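 Human hepatocytes. Intrinsic clearance (CLint) was converted to blood clearance with the well-stirred hepatic model: CLb = QH×CLint/(QH + CLint). Human liver blood flow (QH) was 1.32 L h⁻¹ kg⁻¹.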

[8] = Hepatocyte stability, monkey; type: in vitro ADME; conditions: monkey hepatocytes; well-stirred model
[9] = Hepatocyte stability, dog; type: in vitro ADME; conditions: dog hepatocytes; well-stirred model
Outline: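 Dog hepatocytes. Intrinsic clearance (CLint) was scaled to blood clearance with the well-stirred liver model: CLb = QH×CLint/(QH + CLint). Dog liver blood flow (QH) was 2.1 L h⁻¹ kg⁻¹.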

[10] = In vivo pharmacokinetics, rat; conditions: male Wistar rat, 0.6 mg kg^−1 p.o.; Cmax,p.o./dose p.o.
[11] = In vivo pharmacokinetics, dog; conditions: female Beagle dog, 0.2 mg kg^−1 p.o.; Cmax,p.o./dose p.o.
[12] = Caco-2 permeability assay; type: in vitro ADME; conditions: human

SMILES	LM stability CL b,LM [1] [L/h/kg]	Hep stability CL b,Hep [2] [L/h/kg]	LM stability CL b,LM [3] [L/h/kg]	LM stability CL b,LM [4]	Hep stability CL b,Hep [9] [L/h/kg]	other results
Cc1ccc2nc(C(N)=O)cc(C(=O)Nc3c(C(F)(F)F)nn(Cc4ccc(C#N)cc4)c3C)c2c1 [Compound 17]	2.3	2.0	–	–	–	–
Cc1c(NC(=O)c2cc(C(N)=O)nc3cc(F)ccc23)c(C(F)(F)F)nn1Cc1ncc(C#N)cn1 [Compound 58]	–	0.89	0.22	–	–	–
Cc1c(NC(=O)c2cc(C(N)=O)nc3cc(F)ccc23)c(C(F)(F)F)nn1Cc1ccc(C#N)cn1 [Compound 54]	0.36	0.04	0.19	0.001 L/h/kg	0.001	LM stability CL b,LM [5]: 0.40 L/h/kg; LM stability CL b,LM [6]: 0.37 L/h/kg; Hep stability CL b,Hep [7]: 0.03 L/h/kg; Hep stability CL b,Hep [8]: 0.32 L/h/kg
Cc1c(NC(=O)c2cc(C(F)(F)F)nc3ccc(Br)cc23)c(C(F)(F)F)nn1Cc1ccc(F)cc1 [Compound 12]	2.2	2.6	–	–	–	–
Cc1c(NC(=O)c2cc(C(N)=O)nc3cc(F)ccc23)c(C(C)C)nn1Cc1ccc(C#N)cc1 [Compound 43]	–	–	0.87	–	–	–
Cc1ccc2nc(C)cc(C(=O)Nc3c(C)nn(Cc4ccc(F)cc4)c3C)c2c1 [Compound 2]	4.0	3.7	1.2	–	–	–
Cc1c(NC(=O)c2cc(C(N)=O)nc3cc(F)ccc23)c(C(F)(F)F)nn1Cc1ccc(C#N)cc1 [Compound 19, N ^4 ‐[1‐(4‐Cyanobenzyl)‐5‐methyl‐3‐(trifluoromethyl)‐1H‐pyrazol‐4‐yl]‐7‐fluoroquinoline‐2,4‐dicarboxamide]	–	–	0.32	stable	0.20	LM stability CL b,LM [5]: 0.76 L/h/kg; Hep stability CL b,Hep [7]: 0.37 L/h/kg; C max,norm,p.o. [10]: 0.33 kg L ^−1; C max,norm,p.o. [11]: 0.93 kg L ^−1
Cc1c(NC(=O)c2cc(C(N)=O)nc3cc(F)ccc23)c(C(F)(F)F)nn1Cc1cnc(C#N)cn1 [Compound 57]	–	1.2	0.53	–	–	–
Cc1c(NC(=O)c2cc(C(N)=O)nc3ccccc23)c(C(F)(F)F)nn1Cc1ccc(C#N)cc1 [Compound 13]	1.4	1.8	0.21	0.06 L/h/kg	0.11	Papp A→B at 2 h, 2 µM [12]: 74 nm/s
